M4 ag: agonists of human muscarinic M4 receptor (CHRM4); activation, % at 3 µM; P08173; 360,000 compounds, 0.14% hits; CHO-K1 hM4/Gqi5, Fluo-8 calcium fluorescence; vehicle 0%, full acetylcholine response 100%;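 active = activation above the run mean over all test wells plus 3 SD, cut at about 32% in these data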;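 also: peak over basal fluorescence ratio per well then scaled between controls; 0% = DMSO wells and 100% = acetylcholine at EC100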
Target sequence (P08173 whole entry, looked up): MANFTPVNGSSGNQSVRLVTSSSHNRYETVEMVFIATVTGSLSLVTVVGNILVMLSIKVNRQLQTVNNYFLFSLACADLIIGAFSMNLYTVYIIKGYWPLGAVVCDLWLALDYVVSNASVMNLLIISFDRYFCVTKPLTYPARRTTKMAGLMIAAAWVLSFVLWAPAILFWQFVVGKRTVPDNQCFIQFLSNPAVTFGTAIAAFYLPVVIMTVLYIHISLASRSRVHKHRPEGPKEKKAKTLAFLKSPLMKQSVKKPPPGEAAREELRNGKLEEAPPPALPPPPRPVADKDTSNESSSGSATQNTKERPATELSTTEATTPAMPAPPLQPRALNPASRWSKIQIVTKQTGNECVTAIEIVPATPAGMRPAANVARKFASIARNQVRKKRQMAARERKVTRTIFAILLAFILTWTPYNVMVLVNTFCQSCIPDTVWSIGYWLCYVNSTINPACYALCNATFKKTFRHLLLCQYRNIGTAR
M4 PAM: CHRM4 positive allosteric modulation; P08173; CHO-K1 hM4/Gqi5, Fluo-8 calcium fluorescence, ACh EC20; 0% = ACh EC20, 100% = maximal ACh; AID 624126; 360,000 compounds, 0.4% hits; activation, % at 3 µM;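 active = activation above its plate's cutoff, the mean activation of sample wells plus 3 SD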
M5 antag: blocks acetylcholine activation of human M5 receptor. inhibition, % at 3 µM. 360,000 compounds, 0.59% hits. CHO-hM5 cells, Fluo-8 calcium fluorescence, ACh EC80. AID 624040. P08912;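 active = inhibition above a per-plate cutoff, the mean of that plate's test compounds plus 3 SD, cut at about 27% in these data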;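 also: 0% = acetylcholine EC80 with DMSO and 100% = DMSO without agonist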
M5 PAM: positive allosteric modulators of human muscarinic M5 receptor; AID 624038; 360,000 compounds, 0.3% hits; P08912; CHO-K1 hM5, Fluo-8 calcium, ACh EC20 PAM; 0% = ACh EC20, 100% = ACh EC100; activation, % at 3 µM;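 active = activation above the run cutoff, the mean activation of all test compounds plus 3 SD, cut at about 18% in these data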
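Assay system: CHO-K1 hM5 cells. Also added: acetylcholine at EC20 concentration, added after compound. Dosing: 3 µM, single dose. Times: compound preincubation 140 s before EC20 acetylcholine addition. Signal: Fluo-8 calcium fluorescence. Measure: % activation relative to EC20 and EC100 ACh responses. Repeats: singlicate, one well per test compound.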
CHRM4 antagonist: blocks acetylcholine activation of human M4 receptor; P08173; CHO-hM4 cells, ACh EC80, Fluo-8 calcium fluorescence; inhibition, % at 3 µM; 360,000 compounds, 0.73% hits;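 active = inhibition above its plate's cutoff, the mean inhibition of sample wells plus 3 SD, cut at about 27% in these data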;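 also: 0% = acetylcholine EC80 with DMSO and 100% = DMSO without agonist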
M5 ag: agonists of human muscarinic M5 receptor (CHRM5); CHO-K1 hM5 cells, Fluo-8 calcium fluorescence; 0% DMSO wells, 100% maximal acetylcholine response; 360,000 compounds, 0.19% hits; activation, % at 3 µM; P08912;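 active = activation above the run's mean over test compounds plus 3 SD, cut at about 23% in these data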;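 also: signal is peak over basal fluorescence ratio across the kinetic read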
* = called active by the depositor. A selection: hits, their analogues and other compounds. The true share with any hit is near 1.8%.

SMILES	M4 ag	M4 PAM	M5 antag	M5 PAM	CHRM4 antagonist	M5 ag
O=C(NC(=S)NNC(=O)c1cccs1)c1ccccc1	1	-2	27*	-11	12	-3
Cc1ccc(NC(=O)CNc2ccc(Cl)c(Cl)c2)cc1S(=O)(=O)N(C)C	27	-11	24	-14	33*	9
O=C1C=C(c2cnc3ccccc3c2)C[C@@H](c2ccc3c(c2)OCO3)C1	6	6	7	0	-8	-2
Cc1ccc(N2C(=O)CSC2c2c(F)cccc2Cl)cc1 (configuration not stated)	-4	-30	68*	-17	86*	-7
CC(CC(=O)NCC1CCCO1)c1ccccc1 (configuration not stated)	1	-4	7	-3	-1	-2
O=C(Nc1ccccc1)Nc1ccc(Br)cc1F	7	-28	28*	-19	54*	0
COc1ccc(S(=O)(=O)N(C)CC(=O)Nc2ccccc2OC)cc1	2	1	1	0	34*	-2
CC(C)c1ccc(NC2CCCN(C(=O)CCN3CCCC3=O)C2)cc1 (configuration not stated)	1	-3	1	4	-2	-1
COc1ccc(CCNC(=O)CCNC(=O)c2ccco2)cc1OC	1	4	19	-5	-2	-3
CC1CCN(S(=O)(=O)c2ccc(C(=O)Nc3nnc(-c4ccco4)o3)cc2)CC1	0	6	-35	29*	2	1
CCCN(C(=O)CCSc1ccc(F)cc1)c1c(N)n(Cc2ccccc2)c(=O)[nH]c1=O	1	-2	1	-1	-3	-3
Fc1ccc(Nc2nc(-c3ccncc3)nc3ccccc23)cc1	2	24*	4	3	2	2
CCCCNc1c(-c2ccc(OC)c(SC3CCCCC3)c2)nc2ccc(C)cn12	15	-10	40*	-35	78*	-2
CC(=O)NCC(=O)N(c1ccccc1)C1(C(=O)NC2CCCCC2)CCCCC1	1	10	-4	20*	5	-3
COc1cc2cc(C(c3nnnn3C3CCCC3)N(C)C3CCCCC3)c(=O)[nH]c2cc1OC (configuration not stated)	2	4	-1	-3	-8	-2
CO/N=C/CC(=O)c1cnc(-c2ccc(Cl)cc2)s1	2	11	16	4	2	-4
OCCN1CCN(CCCN2c3ccccc3CCc3ccccc32)CC1	3	-1	12	-17	-4	-3
Cc1cc2cc(CNC(=O)c3ccc(S(=O)(=O)N(C)C)cc3)ccc2n1C	2	-7	2	-4	-3	-1
CCOC(=O)N1CCN(c2ncnc3c2cnn3-c2ccc(OC)cc2)CC1	3	28*	-9	0	-10	5
CSCCC(NC(=O)COc1ccccc1)C(=O)NC1CCC(C)CC1 (configuration not stated)	1	7	2	1	2	1
C(#CCN1CCCC1)CC(c1ccccc1)c1ccccc1	9	-23	75*	-21	69*	-7
CC(C)C[C@H]1CNC(=S)N1C[C@H]1CCCN1C[C@H](Cc1ccc(O)cc1)N1C[C@H](CC(C)C)N(CC2CCCCCC2)C1=S	0	0	-6	0	-14	-1
CC1(C(=O)NC(=S)NNC(=O)c2ccncc2)CCCCC1	44*	-4	1	-12	-14	9
COc1ccc(CC2(CO)CCN(C(C)Cc3ccc(Cl)cc3)CC2)cc1 (configuration not stated)	5	-20	3	-2	13	-3
OCC1(CO)CCCC(CO)(CO)C1O	1	3	10	2	3	2
SMILES	M4 ag	M4 PAM	M5 antag	M5 PAM	CHRM4 antagonist	M5 ag
CCN(CC)CCN1C(=O)c2ccccc2NC1c1ccc(F)cc1 (configuration not stated)	0	-7	-8	3	3	-8
COc1ccccc1CCNC(=O)C(=O)c1cn(CC(=O)N2CCCC2)c2ccccc12	8	0	-7	1	-23	-2
CNc1ccc(Br)cc(C(=O)/C=C/c2ccc(Cl)cc2Cl)c1=O	8	4	18	12	44*	6
CS(=O)(=O)N(Cc1ccc(C(=O)NN=C2CCCC2)cc1)c1ccccc1	1	3	3	-2	-1	0
O=C(CCNC(=O)C1CCN(S(=O)(=O)c2ccc(F)cc2)CC1)NCCc1ccc(Cl)cc1	3	-5	2	-5	-5	-2
CCC(C#CCN1CCCCC1)(CC)OCCC#N	1	-14	24	-22	25	-8
O=C(O)c1cc(S(=O)(=O)N2CCCCC2)ccc1N1CCCC1	-1	-1	8	1	-2	4
C=CCNC(=O)c1c(O)c2cccc3c2n(c1=O)CCC3	6	16*	25	43*	22	6
O=C(C(Cc1ccccc1)n1cccc1)N1CCN(c2ccccc2)CC1 (configuration not stated)	7	1	-3	-1	-13	0
O=C(NCC(c1ccco1)N1CCCCC1)c1ccc(S(=O)(=O)Nc2ccccc2)cc1 (configuration not stated)	3	-4	-2	2	2	-4
CCOC(=O)C1CCCN(C(=S)Nc2cccc(Cl)c2C)C1 (configuration not stated)	2	0	11	-17	6	28*
NC(=O)[C@@H]1CCOc2c(I)cc([N+](=O)[O-])cc2C(=O)N[C@@H](CO)C(=O)NCC(=O)N1	0	13	0	21*	-4	2
COc1cc(CN2CCCC(C(=O)c3ccc4c5c(cccc35)CC4)C2)cc(OC)c1O (configuration not stated)	3	-3	4	6	-5	-1
CC1(C)N=C(SCC(=O)Nc2ccc(Cl)cc2Cl)C(c2ccccc2)=N1	0	-1	-2	-1	-2	-10
CC(C)OC(=O)Nc1ccc2c(c1)N(C(=O)N1CCN(C)CC1)c1ccccc1CC2	1	-14	46*	-29	28*	-18
O=C(NCc1ccc2c(c1)OCO2)c1nc(S(=O)(=O)Cc2ccccc2F)ncc1Cl	9	-10	16	-3	38*	-4
CC(C)(C)Nc1nc(Nc2ccc([N+](=O)[O-])cc2)nc(NC(C)(C)C)n1	6	15*	23	-1	20	3
COc1ccc(CCNC(=O)[C@H](C)N2C(=O)N3CCc4c([nH]c5ccccc45)[C@@]3(C)C2=O)cc1	9	1	5	0	-6	1
COc1cc(C2NC(=O)NC(C)=C2[N+](=O)[O-])cc(OC)c1OC (configuration not stated)	0	-3	10	5	2	7

Screening data (PubChem BioAssay)
